{"data": "Measurements from different studies", "organism": "Plasmodium falciparum", "effect on": "parasite growth", "note": "Protocols differ between the studies behind these lines."}
{"SMILES": "COc1ccccc1C(=O)/C=C/c1cn(Cc2cn(-c3ccnc4cc(Cl)ccc34)nn2)c2ccccc12", "assay": "SYBR Green", "setting": "drug-resistant strain, blood stage", "measurement": "IC50", "result": "3500 nM"}
{"SMILES": "COCC(=O)N1CCCC(C(=O)NCc2nc(-c3ccccc3)cs2)C1 (racemic)", "assay": "SYBR Green", "system": "DD2", "setting": "72 h, blood stage", "measurement": "EC50", "result": "140 to 190 nM"}
{"SMILES": "O=C(/C=C/c1cn(Cc2cn(-c3ccnc4cc(Cl)ccc34)nn2)c2ccccc12)c1ccc(Br)cc1", "assay": "SYBR Green", "system": "3D7", "setting": "10 µM, blood stage", "measurement": "inhibition", "result": "37.4%"}
{"SMILES": "O=C1C(O)=C([C@H]2CC[C@H](c3ccc(Cl)cc3)CC2)C(=O)c2ccccc21", "assay": "SYBR Green", "setting": "72 h", "measurement": "EC50", "result": "0.86 nM"}
{"SMILES": "O=C(/C=C/c1cn(Cc2cn(-c3ccnc4cc(Cl)ccc34)nn2)c2ccccc12)c1cccc([N+](=O)[O-])c1", "assay": "SYBR Green", "system": "3D7", "setting": "5 µM, blood stage", "measurement": "inhibition", "result": "4.82%"}
{"SMILES": "NC1=CC2=NCCc3c[nH]c(c32)C1=O", "assay": "SYBR Green", "system": "W2", "setting": "blood stage", "measurement": "IC50", "result": "294 nM"}
{"SMILES": "CCN(CC)CCCC(C)Nc1ccnc2cc(Cl)ccc12 (stereo not shown)", "assay": "SYBR Green", "system": "D6", "setting": "72 h, blood stage", "measurement": "IC50", "result": "6.57 nM"}
{"SMILES": "O=C1C(NCCc2ccc(O)cc2)=CC2=NCCc3c[nH]c1c32", "assay": "SYBR Green", "system": "W2", "setting": "blood stage", "measurement": "IC50", "result": "476 nM"}
{"SMILES": "O=C(/C=C/c1cn(Cc2cn(-c3ccnc4cc(Cl)ccc34)nn2)c2ccccc12)c1ccccc1[N+](=O)[O-]", "assay": "SYBR Green", "system": "3D7", "setting": "5 µM, blood stage", "measurement": "inhibition", "result": "-5.03%"}
{"SMILES": "CCOCC(=O)N1CCC[C@H](C(=O)NCc2nc(-c3ccc(C)nc3)cs2)C1", "assay": "SYBR Green", "system": "DD2", "setting": "72 h, blood stage", "measurement": "EC50", "result": "5 nM"}
{"SMILES": "Cn1cc2c3c1C(=O)C(NCCc1ccc(O)cc1)=CC3=NCC2", "assay": "SYBR Green", "system": "W2", "setting": "blood stage", "measurement": "IC50", "result": "5010 nM"}
{"SMILES": "Cc1cc(Nc2ccc(S(F)(F)(F)(F)F)cc2)n2nc(C(C)(F)F)nc2n1", "system": "3D7", "setting": "blood stage", "measurement": "EC50", "result": "8.4 nM"}
{"SMILES": "O=C1C(NCCc2c[nH]c3ccccc23)=CC2=NCCc3c[nH]c1c32", "assay": "SYBR Green", "system": "DD2", "setting": "blood stage", "measurement": "IC50", "result": "598 nM"}
{"SMILES": "COCC(=O)N1CCC[C@H](C(=O)NCc2nc(-c3cccnc3)cs2)C1", "assay": "SYBR Green", "system": "DD2", "setting": "72 h, blood stage", "measurement": "EC50", "result": "92 nM"}
{"SMILES": "O=C1c2[nH]cc3c2C(=NCC3)c2c(-c3ccc(O)cc3)c[nH]c21", "assay": "SYBR Green", "system": "DD2", "setting": "blood stage", "measurement": "IC50", "result": "4770 nM"}
{"SMILES": "O=C(/C=C/c1cn(Cc2cn(-c3ccnc4cc(Cl)ccc34)nn2)c2ccccc12)c1ccccc1", "assay": "SYBR Green", "system": "3D7", "setting": "5 µM, blood stage", "measurement": "inhibition", "result": "-3.08%"}
{"SMILES": "COC(CNC1=CC2=NCCc3c[nH]c(c32)C1=O)c1c[nH]c2ccccc12 (stereo not shown)", "assay": "SYBR Green", "system": "DD2", "setting": "blood stage", "measurement": "IC50", "result": "654 nM"}
{"SMILES": "O=C(/C=C/c1cn(Cc2cn(-c3ccnc4cc(Cl)ccc34)nn2)c2ccccc12)c1ccccc1Br", "assay": "SYBR Green", "system": "3D7", "setting": "5 µM, blood stage", "measurement": "inhibition", "result": "-1.58%"}
{"SMILES": "CCOC(=O)C1=C(C)NC2=C(C(=O)CC(c3ccc(Cl)c(OC)c3)C2)C1c1ccccc1Cl (stereo not shown)", "assay": "SYBR Green", "system": "3D7", "setting": "blood stage", "measurement": "EC50", "result": "~20 nM"}
